In the library only some 1.8% were active in any assay of this set; here they are far more common.
DNMT1 block: blocks human DNA methyltransferase DNMT1. P26358. DNMT1 molecular beacon, Hinp1I cleavage, fluorescence. inhibition (reported as % activation of signal), % at 10 µM. hit rate 0.83% among 360,000; in the data active = inhibition above about 50%
Target sequence (P26358 504-1616 limits assumed): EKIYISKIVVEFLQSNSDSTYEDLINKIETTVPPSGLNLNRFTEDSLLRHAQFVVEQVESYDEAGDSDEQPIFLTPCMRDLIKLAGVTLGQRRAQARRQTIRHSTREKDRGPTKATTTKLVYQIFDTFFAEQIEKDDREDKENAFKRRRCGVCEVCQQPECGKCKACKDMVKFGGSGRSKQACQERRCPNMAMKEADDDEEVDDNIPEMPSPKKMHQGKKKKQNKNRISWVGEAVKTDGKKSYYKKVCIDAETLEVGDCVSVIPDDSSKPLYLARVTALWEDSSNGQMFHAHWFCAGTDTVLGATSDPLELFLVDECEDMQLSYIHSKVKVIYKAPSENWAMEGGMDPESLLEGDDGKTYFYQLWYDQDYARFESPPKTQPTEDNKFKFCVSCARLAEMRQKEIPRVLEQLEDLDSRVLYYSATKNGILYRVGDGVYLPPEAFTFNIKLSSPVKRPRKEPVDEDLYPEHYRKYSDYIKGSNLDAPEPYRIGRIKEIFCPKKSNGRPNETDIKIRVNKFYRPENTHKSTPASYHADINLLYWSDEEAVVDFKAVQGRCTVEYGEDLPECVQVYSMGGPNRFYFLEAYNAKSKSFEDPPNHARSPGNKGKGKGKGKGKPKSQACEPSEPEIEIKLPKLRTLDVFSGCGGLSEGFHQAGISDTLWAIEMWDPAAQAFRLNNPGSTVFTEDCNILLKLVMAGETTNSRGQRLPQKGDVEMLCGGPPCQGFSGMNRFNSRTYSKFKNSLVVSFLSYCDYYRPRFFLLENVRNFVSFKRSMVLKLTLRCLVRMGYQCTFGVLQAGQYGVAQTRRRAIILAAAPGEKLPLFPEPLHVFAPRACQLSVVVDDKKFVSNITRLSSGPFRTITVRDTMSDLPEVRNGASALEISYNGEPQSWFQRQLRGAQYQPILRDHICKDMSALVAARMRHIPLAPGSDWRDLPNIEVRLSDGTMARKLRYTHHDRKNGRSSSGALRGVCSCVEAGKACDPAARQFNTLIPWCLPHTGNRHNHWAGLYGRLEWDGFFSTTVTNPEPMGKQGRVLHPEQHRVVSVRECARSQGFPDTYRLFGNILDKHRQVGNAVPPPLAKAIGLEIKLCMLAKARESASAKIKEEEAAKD
Scp1 inh: blocks human Scp-1 phosphatase activity; Q9GZU7; Recombinant Scp1, phosphopeptide, malachite green phosphate absorbance; inhibition, % at 20 µM; hit rate 0.88% among 340,000; AID 493091;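 active = inhibition above about 50% at 20 µM, limit read from the data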;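 also: plate controls were DMSO wells with enzyme for no effect and wells lacking enzyme for full effect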
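Test system: SCP-1 phosphatase catalytic domain, residues 76-261 | Compound dosing: One concentration, 20 µM, with 1.0% DMSO | Schedule: 45 min room-temperature reaction, 5 min colour, 30 min stabiliser | Detection: Absorbance at 630 nm | Read-out basis: % inhibition of SCP-1 phosphate liberation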
SUMO1-SIM PPI: modulators of human SUMO1-mediated protein-protein interactions | P63165 | SUMO1 binding to a labelled peptide, TR-FRET, 1 h | inhibition, % at 20 µM | hit rate 0.33% among 360,000; in the data active = inhibition above about 37%
STEP block: inhibitors of human striatal-enriched phosphatase STEP. hit rate 0.25% among 360,000. inhibition, % at 20 µM. AID 588621. recombinant STEP, OMFP fluorogenic substrate, fluorescence;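 active = inhibition at 20 µM, scaled per plate between control wells, above about 37%, limit read from the data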;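 also: 0% = DMSO with enzyme and substrate and 100% = substrate only without enzyme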
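Test system: STEP tyrosine phosphatase / Reagent: OMFP at 25 µM / Doses: 20 µM, 1% DMSO / Read-out: percent inhibition scaled to no-enzyme and uninhibited-enzyme controls, plate-pattern corrected / Detection: FITC-channel fluorescence of OMFP product / Medium: Bis-Tris buffer pH 6.0, 2.5 mM DTT, 0.005% Tween 20 / Schedule: 20 min at room temperature, dark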
LMPTP inh: LMPTP (human) inhibition; P24666; recombinant LMPTP-A, OMFP fluorogenic substrate, fluorescence intensity; inhibition, % at 20 µM; hit rate 0.22% among 360,000;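 active = compounds that cut the enzyme signal by at least half of the control window in the single-dose screen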;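 also: plate controls were DMSO wells with enzyme plus substrate for no effect and substrate without enzyme for full effect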
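material = LMPTP-A | quantity = 0.625 nM enzyme | reagent = OMFP substrate, 400 µM final | buffer or medium = Bis-Tris pH 6.0, DTT, detergent | detection = endpoint fluorescence intensity from OMFP dephosphorylation | dosing = single 20 µM dose | read-out basis = % inhibition relative to no-enzyme and uninhibited control wells | control set = no-enzyme and uninhibited controls | timing = 50 min at room temperature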
HKDC1 inh: HKDC1 (human) hexokinase inhibition. Q2TB90. recombinant HKDC1, G6PDH/diaphorase resazurin coupled fluorescence. inhibition, % at 20 µM. hit rate 0.16% among 340,000. AID 493160;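 active = inhibition above about 35% when tested at 20 µM, limit read from the data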;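 also: plate controls were DMSO wells with enzyme for no effect and DMSO wells lacking enzyme for full effect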
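Test system: HK5 enzyme. Quantity: 5 µg/mL HK5 final. Reagent: glucose and ATP substrates. Schedule: 90 min reaction incubation at room temperature, dark. Technique: resazurin-to-resorufin fluorescence via G6PDH and diaphorase coupling, 525/613 nm. Control set: DMSO wells with and without enzyme mix.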
DNMT1 inh conf: DNMT1 inhibition confirmation, single concentration; hit rate 8% among 2,300; DNMT1 molecular beacon HinP1I cleavage, fluorescence; shares compounds with DNMT1 block; inhibition, % at 10 µM; AID 602385;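 active = average inhibition of at least 30% in the single-concentration confirmation test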
Beacon interf: beacon fluorescence artifact counter-screen | shares compounds with DNMT1 block | DNMT1 molecular beacon spectral interference counterscreen, fluorescence 485/520 | activation (fluorescence interference), % at 10 µM | hit rate 1% among 2,300 | AID 602387;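 active = activation of at least 30% at 10 µM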;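 also: DNMT1 catalytic domain with a HinP1I cleavage step and a FAM/dabcyl DNA beacon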
* marks the source's active call; other numbers are inactive results; ! = not active in a repeat.

Screening Cc1cc(OCC(=O)NCc2cccnc2)c2c(C)c(C)c(=O)oc2c1 returned DNMT1 block 3.6, Scp1 inh -2.5, SUMO1-SIM PPI -12.6, STEP block -1.8, LMPTP inh 0.8 and HKDC1 inh -0.9.
CC(/C=C1\N=C(SCc2ccccc2)SC1=O)=C\c1ccccc1 was read as DNMT1 block 80.0*, Scp1 inh 3.2, SUMO1-SIM PPI 0.0, STEP block 6.2, LMPTP inh 1.7, HKDC1 inh -7.3, DNMT1 inh conf 1.4 and Beacon interf -0.5.
Screening O=C(O)COn1c(-c2ccccc2)nc2ccc([N+](=O)[O-])cc21 returned DNMT1 block 66.3*, Scp1 inh 81.0*, SUMO1-SIM PPI 11.8, STEP block 16.7, LMPTP inh 27.5, HKDC1 inh 7.0, DNMT1 inh conf 1.6 and Beacon interf -0.9.
For O=C1N/C(=C/c2cccn2-c2ccc(F)cc2)C(=O)N1Cc1ccccc1 the results were DNMT1 block 5.4, Scp1 inh -1.5, SUMO1-SIM PPI -2.7, STEP block 1.5, LMPTP inh 0.2 and HKDC1 inh -6.9.
`CC(C)(C)C(=O)OC/C(N)=N/OC(=O)c1ccc(Cl)cc1` gave DNMT1 block 1.2, Scp1 inh 0.4, SUMO1-SIM PPI 8.4, STEP block 3.9, LMPTP inh -0.5 and HKDC1 inh -1.9.
Screening O=c1nc(Nc2ccc(Br)cc2)sc2ccc([N+](=O)[O-])cc12 returned DNMT1 block 53.8*, Scp1 inh 40.1, SUMO1-SIM PPI -53.7, STEP block 5.3, LMPTP inh 44.6, HKDC1 inh -6.5, DNMT1 inh conf 1.1 and Beacon interf -3.1.
O=C(CN1C(=O)/C(=C\c2ccc(F)cc2)Oc2ccccc21)NCc1ccco1 was read as DNMT1 block 51.8*, Scp1 inh -4.9, SUMO1-SIM PPI -0.6, STEP block 1.1, LMPTP inh -1.0, HKDC1 inh 2.0, DNMT1 inh conf 1.6 and Beacon interf 3.6.
CC(=O)NN1C(=O)/C(=C\c2ccccc2)SC1=S was read as DNMT1 block 0.5, Scp1 inh -2.9, SUMO1-SIM PPI -2.5, STEP block -1.4, LMPTP inh -0.5 and HKDC1 inh 6.2.
For O=C(O)c1cccc(-n2cccc2/C=C\[N+](=O)[O-])c1 the results were DNMT1 block 61.7*, Scp1 inh 43.4, SUMO1-SIM PPI 11.1, STEP block 7.6, LMPTP inh 0.6, HKDC1 inh -0.1, DNMT1 inh conf 6.9 and Beacon interf 4.8.
For O=[N+]([O-])c1ccc(F)cc1OCc1cccc(S(=O)(=O)N2CCOCC2)c1 the results were DNMT1 block 81.7*, Scp1 inh -4.9, SUMO1-SIM PPI -13.3, STEP block -0.3, LMPTP inh -0.1, HKDC1 inh -2.8, DNMT1 inh conf 5.4 and Beacon interf 7.6.
COc1ccc(C)cc1S(=O)(=O)NC(C)c1cnn(-c2ccccn2)c1C (centres undefined) was read as DNMT1 block -10.3, Scp1 inh -7.1, SUMO1-SIM PPI 2.8, STEP block -0.8, LMPTP inh 2.3 and HKDC1 inh -6.7.
For CSc1ccc(/C=C(/NC(=O)c2ccc(C)cc2)C(=O)Nc2cccc(C)c2)cc1 the results were DNMT1 block 54.7*, Scp1 inh -2.7, SUMO1-SIM PPI 1.0, STEP block 1.3, LMPTP inh 0.0, HKDC1 inh 5.1, DNMT1 inh conf 0.1 and Beacon interf 2.4.
For COc1c(O)cc2c(c1O)C1OC(CO)C(O)C(O)C1OC2=O (centres undefined) the results were DNMT1 block -2.2, Scp1 inh -11.3, SUMO1-SIM PPI -4.5, STEP block -0.4, LMPTP inh -0.8 and HKDC1 inh -8.4.
`COc1ccc(Nc2nc(OC)nc(OC)n2)cc1` gave DNMT1 block -3.6, Scp1 inh 0.8, SUMO1-SIM PPI 5.9, STEP block -0.8, LMPTP inh -1.3 and HKDC1 inh -6.0.
